The source of these data is ChEMBL document CHEMBL4619801, “Discovery of Phthalazinone Derivatives as Novel Hepatitis B Virus Capsid Inhibitors” (J Med Chem, 2020).

Series [1] can be described thus: Drug metabolism in mouse liver microsomes assessed as compound level by measuring LC-MS area of metabolite-M1 at 3 uM in presence of NADPH incubated for 60 mins by UPLC-UV/QTOF MS analysis. In kind it is ADME, Microsome. The note with it: 1 h. In outline:
(§1)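 Each incubation held liver microsomes (human, monkey, dog, rat or mouse) at 0.5 mg/mL with 3.0 μM compound in 100 mM potassium phosphate, pH 7.4. After 3 min prewarming at 37 °C, the reaction was started with 1 mM NADPH. It was stopped at 60 min with ice-cold acetonitrile. Parent remaining and metabolites were judged from relative UV area.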

The nature of series [2]: Drug metabolism in monkey liver microsomes assessed as compound level by measuring LC-MS area of metabolite-M1 at 3 uM in presence of NADPH incubated for 60 mins by UPLC-UV/QTOF MS analysis. The note with it: rhesus monkey, 1 h. In kind it is ADME, Macaca mulatta, Microsome. In outline: as §1
Series [3] in a line: Drug metabolism in human liver microsomes assessed as compound level by measuring LC-MS area of metabolite-M1 at 3 uM in presence of NADPH incubated for 60 mins by UPLC-UV/QTOF MS analysis. The note with it: 1 h. The series is classed as ADME, Microsome. Summed up: as §1
(In general: Liver microsomes are a subcellular fraction often used to study metabolism.)

Series [4] in a line: Drug metabolism in human liver microsomes at 3 uM in presence of NADPH incubated for 60 mins by UPLC-UV/QTOF MS analysis relative to control. The note with it: read-out: Drug metabolism. In kind it is ADME, Microsome. In outline: as §1
Series [5] can be described thus: Drug metabolism in rat liver microsomes assessed as compound level by measuring LC-MS area at 3 uM in presence of NADPH incubated for 60 mins by UPLC-UV/QTOF MS analysis. The note with it: 1 h. The series is classed as ADME, Microsome. In outline: as §1
The nature of series [6]: Drug metabolism in dog liver microsomes assessed as compound level by measuring UV-area at 3 uM in presence of NADPH incubated for 60 mins by UPLC-UV/QTOF MS analysis. The series is classed as ADME, Canis lupus familiaris, Microsome. The note with it: 1 h. Summed up: as §1
Series [7] in a line: Tmax in Sprague-Dawley rat at 20 mg/kg, po dosed as single administration. The series is classed as ADME, organism-based. The note with it: in vivo.
Series [8] in a line: Drug metabolism in monkey liver microsomes assessed as compound level by measuring LC-MS area at 3 uM in presence of NADPH incubated for 60 mins by UPLC-UV/QTOF MS analysis. In kind it is ADME, Macaca mulatta, Microsome. The note with it: rhesus monkey, 1 h. Summed up: as §1
Series [9] can be described thus: AUC (0 to t) in Sprague-Dawley rat at 2 mg/kg, iv dosed as single administration. In kind it is ADME, organism-based. The note with it: in vivo.
The nature of series [10]: Drug metabolism in dog liver microsomes assessed as compound level by measuring LC-MS area at 3 uM in presence of NADPH incubated for 60 mins by UPLC-UV/QTOF MS analysis. The series is classed as ADME, Canis lupus familiaris, Microsome. The note with it: 1 h. In outline: as §1

Take `Cc1cc(-c2ccc(F)nc2F)nn(Cc2ccc(Cl)cc2)c1=O`: the Activity came to 10.3 ×10³ No_unit in series [1]; 8.3 ×10³ No_unit in series [2]; 2.64 ×10³ No_unit in [3]; 7.4 ×10³ No_unit in [5]; 26.3 ×10³ No_unit in [6]; 5.42 ×10³ No_unit in series [8]. The Activity in [10] is reported as 3.09 ×10³ No_unit. For the same compound, the metabolised at 1 h, 3 µM in series [4] turned out to be 34%. In [7], the Tmax came out at 15 min. Besides, the area under the curve AUC(0-t) in series [9] is 428 ng·h/mL.

One may read the Tmax as the time from dosing to the highest level. One may read the AUC(0-t) as exposure summed from dosing to a finite time, without extrapolation to infinity.
